Source: ChEMBL document CHEMBL2163267, “Novel N-linked aminopiperidine inhibitors of bacterial topoisomerase type II with reduced pK(a): antibacterial agents with an improved safety profile” (J Med Chem, 2012)
Values after ≈ are worked out from the molar mass of the structure shown.

Columns and labels:
[1] = Oral bioavailability in Wistar Han rat at 10 mg/kg; format: ADME, organism-based; conditions: in vivo
In short: (§1)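 Bioavailability from a 10 mg/kg oral dose, by gavage in rats (groups of three) or orally in male beagle dogs (n = 3). Plasma sampled serially over time (dogs 0 to 24 h). Levels measured by LC-MS/MS and referenced to iv dosing. Parameters from non-compartmental analysis.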

[2] = Fraction unbound in human plasma at 10 uM by equilibrium dialysis method; format: ADME, cell-free
In short: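 Equilibrium dialysis. Compound at 10 μM in the plasma (donor) chamber against phosphate buffer, rotated at 37 °C for 16 h. Drug in the plasma and buffer samples quantified by LC-MS/MS after methanol protein precipitation with internal standard. Standard curve 10 nM to 10 μM.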

[3] = AUC in Wistar Han rat at 10 mg/kg, iv administered as infusion; format: ADME, organism-based; parameters: dose 10 mg/kg, route intravenous; conditions: plasma
In short: (§2)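 Single iv dose (3 mg/kg bolus, or 10 mg/kg infusion, per line). Rats in groups of three, bolus via cannulated jugular vein. Male beagle dogs (n = 3), iv as 15 min infusion, sampled 0 to 24 h. Serial whole-blood samples taken at time intervals. Plasma levels measured by LC-MS/MS. Parameters estimated by non-compartmental analysis.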

Mus musculus [4] = test: AUC (infinity) in CD1 mouse infected with methicillin-resistant Staphylococcus aureus ARC 1692 at 20 mg/kg/day, ip; format: ADME, organism-based, Plasma; parameters: dose 20 mg/kg/day, time infinity, route intraperitoneal; conditions: in vivo
[5] = AUC in Beagle dog at 10 mg/kg, iv administered as infusion; format: ADME, organism-based, Canis lupus familiaris; parameters: dose 10 mg/kg, route intravenous; conditions: plasma; in short: as §2
Escherichia coli = test: Antibacterial activity against Escherichia coli W3110 after 18 to 24 hrs by CLSI broth microdilution method; format: functional
Staphylococcus aureus [6] = test: Antibacterial activity against methicillin-resistant Staphylococcus aureus ARC 1692 in ABT-treated CD1 mouse neutropenic thigh infection model assessed as reduction in log10 CFU per gram of thigh at 20 mg/kg/day, ip qd starting 2 hrs post-infection measured after 24 hrs; format: functional; conditions: route intraperitoneal
[7] = Intrinsic clearance in Beagle dog hepatocytes measured per 10^6 cells; format: ADME, cell-based, Canis lupus familiaris, Hepatocyte; conditions: read-out: CLH
[8] = Half life in Wistar Han rat at 10 mg/kg, iv administered as infusion and po; format: ADME, organism-based; parameters: dose 10 mg/kg, route oral; conditions: in vivo
Staphylococcus aureus [9] = test: Antibacterial activity against community acquired methicillin-resistant Staphylococcus aureus ARC 3189 after 18 to 24 hrs by CLSI broth microdilution method; format: functional
In short: (§3)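 CLSI broth microdilution in Mueller Hinton Broth 2. Inocula prepared from blood agar plates grown at 35 °C for 18–24 h. Compound in DMSO, 2% DMSO final, 11 doubling dilutions from 64 to 0.06 μg/mL. Plates read at 620 nm.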

Streptococcus pneumoniae = test: Antibacterial activity against penicillin-susceptible Streptococcus pneumoniae D39 after 18 to 24 hrs by CLSI broth microdilution method; format: functional
[10] = Oral bioavailability in Beagle dog at 10 mg/kg; format: ADME, organism-based, Canis lupus familiaris; conditions: in vivo; in short: as §1
Staphylococcus aureus [11] = test: Antibacterial activity against linezolid-resistant Staphylococcus aureus ARC 3583 after 18 to 24 hrs by CLSI broth microdilution method; format: functional; in short: as §3
Rattus norvegicus = test: Volume of distribution in Wistar Han rat at 10 mg/kg, iv administered as infusion and po; format: ADME, organism-based; parameters: dose 10 mg/kg, route oral; conditions: in vivo; in short: as §2
Staphylococcus aureus [12] = test: Antibacterial activity against methicillin-susceptible Staphylococcus aureus after 18 to 24 hrs by CLSI broth microdilution method; format: functional
Pseudomonas aeruginosa = test: Antibacterial activity against Pseudomonas aeruginosa PAO1 after 18 to 24 hrs by CLSI broth microdilution method; format: functional
[13] = Half life in Beagle dog at 10 mg/kg, iv administered as infusion and po; format: ADME, organism-based, Canis lupus familiaris; parameters: dose 10 mg/kg, route oral; conditions: in vivo
[14] = Dissociation constant, pKa of the compound by pH metric assay; format: physicochemical
In short: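 pH-metric titration on an automated titrator, run in triplicate. Accuracy about 0.02 log units.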

Cavia porcellus [15] = test: Cardiotoxicity in iv dosed guinea pig assessed as change in MAPD90 at 67 uM total plasma concentration; format: toxicity, organism-based; conditions: in vivo
In short: (§4)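 Male guinea pigs anaesthetized with Nembutal, tracheotomized and mechanically ventilated. Compound given iv in two 17 min infusion periods with cardiac pacing. Monophasic action potential recorded continuously and MAPD90 taken. Blood drawn at each dose level for plasma concentration. Vehicle controls run in separate cohorts; n = 6.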

Staphylococcus aureus [16] = test: Antibacterial activity against vancomycin-resistant Staphylococcus aureus ARC 3186 after 18 to 24 hrs by CLSI broth microdilution method; format: functional; in short: as §3
[17] = target: T1, Voltage-gated inwardly rectifying potassium channel KCNH2 (Homo sapiens, UniProt Q12809); test: Inhibition of human ERG by Ionworks assay
[18] = target: T1, Voltage-gated inwardly rectifying potassium channel KCNH2; test: Displacement of [3H]-astemizole from human ERG expressed in HEK293 cells after 60 mins by liquid scintillation counter; format: cell-based
[19] = Octanol-phosphate buffer partition coefficient, log D of the compound at pH 7.4 by shake flask method; format: physicochemical
In short: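 Shake-flask partition between n-octanol and 10 mM phosphate buffer at pH 7.4. Shaken 1 h at 1200 rpm to reach equilibrium. Phases analysed by LC/UV, with MS for mass confirmation.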

[20] = Intrinsic clearance in Wistar Han rat hepatocytes measured per 10^6 cells; format: ADME, cell-based, Hepatocyte; conditions: read-out: CLH
Mus musculus [21] = test: AUC (infinity) in CD1 mouse infected with methicillin-resistant Staphylococcus aureus ARC 1692 at 60 mg/kg/day, ip; format: ADME, organism-based, Plasma; parameters: dose 60 mg/kg/day, time infinity, route intraperitoneal; conditions: in vivo
Mus musculus [22] = test: AUC (infinity) in CD1 mouse infected with methicillin-resistant Staphylococcus aureus ARC 1692 at 40 mg/kg/day, ip; format: ADME, organism-based, Plasma; parameters: dose 40 mg/kg/day, time infinity, route intraperitoneal; conditions: in vivo
[23] = Intrinsic clearance in human hepatocytes measured per 10^6 cells; format: ADME, cell-based, Hepatocyte; conditions: read-out: CLH
Staphylococcus aureus [24] = test: Antibacterial activity against methicillin-resistant Staphylococcus aureus ARC 1692 in ABT-treated CD1 mouse neutropenic thigh infection model assessed as reduction in log10 CFU per gram of thigh at 60 mg/kg/day, ip qd starting 2 hrs post-infection measured after 24 hrs; format: functional; conditions: route intraperitoneal
Staphylococcus aureus [25] = test: Antibacterial activity against hospital acquired methicillin-resistant Staphylococcus aureus ARC 1692 after 18 to 24 hrs by CLSI broth microdilution method; format: functional; in short: as §3
Staphylococcus aureus [26] = test: Antibacterial activity against methicillin-resistant Staphylococcus aureus ARC 1692 in ABT-treated CD1 mouse neutropenic thigh infection model assessed as reduction in log10 CFU per gram of thigh at 40 mg/kg/day, ip qd starting 2 hrs post-infection measured after 24 hrs; format: functional; conditions: route intraperitoneal
Canis familiaris = test: Volume of distribution in Beagle dog at 10 mg/kg, iv administered as infusion and po; format: ADME, organism-based, Canis lupus familiaris; parameters: dose 10 mg/kg, route oral; conditions: in vivo; in short: as §2
[27] = Inhibition of Escherichia coli DNA topoisomerase 4 subunit ParC/DNA topoisomerase 4 subunit ParE ATPase activity after 24 hrs by malachite green staining-based colorimetric assay
Cavia porcellus [28] = test: Cardiotoxicity in iv dosed guinea pig assessed as MAPD90 prolongation at 16 uM free plasma concentration; format: toxicity, organism-based; conditions: in vivo; in short: as §4
[29] = Half life in Wistar Han rat at 3 mg/kg, iv administered as bolus dose and 10 mg/kg, po; format: ADME, organism-based; conditions: in vivo; in short: as §2
[30] = Clearance in Beagle dog at 3 mg/kg, iv administered as bolus dose and 10 mg/kg, po; format: ADME, organism-based, Canis lupus familiaris; conditions: in vivo
[31] = Volume of distribution in Wistar Han rat at 3 mg/kg, iv administered as bolus dose and 10 mg/kg, po; format: ADME, organism-based; conditions: in vivo; in short: as §2
[32] = AUC in Beagle dog at 3 mg/kg, iv administered as bolus dose; format: ADME, organism-based, Canis lupus familiaris; parameters: dose 3 mg/kg, route intravenous; conditions: plasma
[33] = Volume of distribution in Beagle dog at 3 mg/kg, iv administered as bolus dose and 10 mg/kg, po; format: ADME, organism-based, Canis lupus familiaris; conditions: in vivo
[34] = AUC in Wistar Han rat at 3 mg/kg, iv administered as bolus dose; format: ADME, organism-based; parameters: dose 3 mg/kg, route intravenous; conditions: plasma; in short: as §2
[35] = Half life in Beagle dog at 3 mg/kg, iv administered as bolus dose and 10 mg/kg, po; format: ADME, organism-based, Canis lupus familiaris; conditions: in vivo
[36] = Clearance in Wistar Han rat at 3 mg/kg, iv administered as bolus dose and 10 mg/kg, po; format: ADME, organism-based; conditions: in vivo; in short: as §2

T1 sequence (Q12809 whole entry): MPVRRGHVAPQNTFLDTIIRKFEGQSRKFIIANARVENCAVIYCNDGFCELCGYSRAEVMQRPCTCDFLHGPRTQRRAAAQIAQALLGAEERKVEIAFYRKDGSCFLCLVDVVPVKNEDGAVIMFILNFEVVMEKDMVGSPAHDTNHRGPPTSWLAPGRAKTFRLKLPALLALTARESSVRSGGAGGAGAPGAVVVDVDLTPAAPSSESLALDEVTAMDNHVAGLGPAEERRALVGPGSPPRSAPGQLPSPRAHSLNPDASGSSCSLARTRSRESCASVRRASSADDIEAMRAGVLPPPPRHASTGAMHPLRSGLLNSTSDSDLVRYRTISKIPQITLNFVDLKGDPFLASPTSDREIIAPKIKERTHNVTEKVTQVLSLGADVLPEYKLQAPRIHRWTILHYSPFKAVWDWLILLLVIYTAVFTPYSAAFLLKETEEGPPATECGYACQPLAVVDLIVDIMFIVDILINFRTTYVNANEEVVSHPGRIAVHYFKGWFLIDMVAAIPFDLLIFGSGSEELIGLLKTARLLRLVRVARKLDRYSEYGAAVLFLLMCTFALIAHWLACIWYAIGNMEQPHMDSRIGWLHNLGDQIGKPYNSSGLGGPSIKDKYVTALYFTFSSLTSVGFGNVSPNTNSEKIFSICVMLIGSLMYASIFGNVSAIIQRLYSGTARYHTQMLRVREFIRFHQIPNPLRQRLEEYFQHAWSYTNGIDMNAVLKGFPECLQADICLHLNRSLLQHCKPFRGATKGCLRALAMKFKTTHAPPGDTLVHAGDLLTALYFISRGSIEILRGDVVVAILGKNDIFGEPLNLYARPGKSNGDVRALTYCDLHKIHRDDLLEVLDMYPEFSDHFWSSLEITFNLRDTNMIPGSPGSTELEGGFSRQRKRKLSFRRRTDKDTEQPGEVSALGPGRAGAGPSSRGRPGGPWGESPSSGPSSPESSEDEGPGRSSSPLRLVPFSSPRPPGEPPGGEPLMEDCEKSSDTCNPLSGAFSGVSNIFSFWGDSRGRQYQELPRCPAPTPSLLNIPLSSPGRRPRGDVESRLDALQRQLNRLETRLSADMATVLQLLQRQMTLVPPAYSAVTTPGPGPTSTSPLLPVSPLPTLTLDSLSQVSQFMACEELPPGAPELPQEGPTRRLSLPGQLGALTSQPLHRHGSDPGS

N#Cc1ccc2ccc(=O)n(CCN3CC[C@H](NCc4cc5c(cn4)OCCO5)[C@H](F)C3)c2c1
bioavailability [1]: 18% | fraction unbound at 10 µM [2]: 0.25 | AUC [3]: 3100 ng·h/mL | AUC (Mus musculus [4]): 18 µg/h/mL | AUC [5]: 27000 ng·h/mL | MIC (Escherichia coli): 4 µg/mL (≈ 8.63 µM) | log10cfu (Staphylococcus aureus [6]): 0.1 | hepatocyte CLint [7]: 4.5 µL/min/1e6 cells | half-life [8]: 0.9 h | MIC (Staphylococcus aureus [9]): 0.06 µg/mL (≈ 0.129 µM) | MIC (Streptococcus pneumoniae): 0.13 µg/mL (≈ 0.28 µM) | bioavailability [10]: 60% | MIC (Staphylococcus aureus [11]): 0.125 µg/mL (≈ 0.27 µM) | Vd (Rattus norvegicus): 3 L/kg | MIC (Staphylococcus aureus [12]): 0.06 µg/mL (≈ 0.129 µM) | MIC (Pseudomonas aeruginosa): > 8 µg/mL | half-life [13]: 3.4 h | pKa [14]: 7.03 | Activity (Cavia porcellus [15]): Non-toxic | MIC (Staphylococcus aureus [16]): 0.015 µg/mL (≈ 0.0324 µM) | IC50 [17]: 233 µM | IC50 [18]: > 200 µM | logD [19]: 0.96 | hepatocyte CLint [20]: 13 µL/min/1e6 cells | AUC (Mus musculus [21]): 53 µg/h/mL | AUC (Mus musculus [22]): 37 µg/h/mL | hepatocyte CLint [23]: 5.2 µL/min/1e6 cells | log10cfu (Staphylococcus aureus [24]): 1.5 | MIC (Staphylococcus aureus [25]): 0.125 µg/mL (≈ 0.27 µM) | log10cfu (Staphylococcus aureus [26]): 1 | Vd (Canis familiaris): 1.5 L/kg | IC50 [27]: 0.048 µM

N#Cc1ccc2ccc(=O)n(CCN3CCC(NCc4cc5c(cn4)OCCO5)CC3)c2c1
bioavailability [1]: 31% | Activity (Cavia porcellus [28]): > 10% | fraction unbound at 10 µM [2]: 0.28 | MIC (Escherichia coli): 0.5 µg/mL (≈ 1.12 µM) | half-life [29]: 3 h | hepatocyte CLint [7]: 1.8 µL/min/1e6 cells | clearance [30]: 18 mL/min/kg | MIC (Streptococcus pneumoniae): 0.08 µg/mL (≈ 0.18 µM) | bioavailability [10]: 72% | MIC (Staphylococcus aureus [12]): 0.03 µg/mL (≈ 0.0673 µM) | MIC (Pseudomonas aeruginosa): > 8 µg/mL | Vd [31]: 21 L/kg | AUC [32]: 2600 ng·h/mL | pKa [14]: 8.27 | IC50 [17]: 44 µM | Vd [33]: 8 L/kg | IC50 [18]: 39 µM | AUC [34]: 370 ng·h/mL | logD [19]: 0.68 | hepatocyte CLint [20]: 42 µL/min/1e6 cells | half-life [35]: 8.4 h | clearance [36]: 127 mL/min/kg | IC50 [27]: 0.0032 µM
